Data published in ChEMBL document CHEMBL3526125, “P-glycoprotein increases portal bioavailability of loperamide in mouse by reducing first-pass intestinal metabolism” (Drug Metab Dispos, 2013).

Tests used:
[1] = AUC (0 to 120 mins) in P-gp competent CF-1 mouse plasma at 0.4 mg/kg through oral gavage in presence of 1 mM ABT CYP3A inhibitor; format: ADME, organism-based; parameters: time < 2 hr, dose 0.4 mg/kg, route oral
[2] = AUC (0 to 120 mins) in P-gp competent CF-1 mouse plasma at 0.4 mg/kg through oral gavage; format: ADME, organism-based; parameters: time < 2 hr, dose 0.4 mg/kg, route oral
In short: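 Mice were anaesthetised with IP ketamine 140 mg/kg and xylazine 15 mg/kg, kept at 37°C, and portal vein-cannulated. Pretreatment was saline or oral ABT at 50 mg/kg. Portal-circulation AUC0–120 min was calculated.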

[3] = Drug metabolism in P-gp competent CF-1 mouse intestine assessed as CYP3A-mediated metabolite formation measured per cm'2 of tissue by LC-MS/MS analysis in presence of 100 uM Cyp3a oxidative metabolism inhibitor troleandomycin; format: ADME, tissue-based
[4] = Drug metabolism in P-gp deficient CF-1 mouse intestine assessed as CYP3A-mediated metabolite formation measured per cm'2 of tissue by LC-MS/MS analysis in presence of 100 uM Cyp3a oxidative metabolism inhibitor troleandomycin; format: ADME, tissue-based
[5] = Portal bioavailability in P-gp competent CF-1 mouse at 0.23 mg/kg through oral gavage by LC-MS/MS analysis in presence of 1 mM ABT CYP3A inhibitor; format: ADME, organism-based; conditions: in vivo
In short: (§1)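 Mice received oral ABT 50 mg/kg 3 h before study, plus another 50 mg/kg co-administered with loperamide 0.23 mg/kg in 300 µL 0.9% NaCl with 1% EtOH. Portal and jugular sampling over 240 min. F_G = (portal minus systemic-returned mass)/dose, using portal flow 1.45 mL/min and blood:plasma ratio 0.71. n=6.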

[6] = Portal bioavailability in P-gp deficient CF-1 mouse at 0.23 mg/kg through oral gavage by LC-MS/MS analysis in presence of 1 mM ABT CYP3A inhibitor; format: ADME, organism-based; conditions: in vivo; in short: as §1
[7] = AUC in P-gp competent CF-1 mouse plasma at 0.23 mg/kg through systemic exposure; format: ADME, organism-based; parameters: dose 0.23 mg/kg
In short: (§2)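 Overnight-fasted, ketamine/xylazine-anesthetized CF-1 or Mdr1a1-/- mice with jugular vein cannulae. Loperamide 0.23 or 0.47 mg/kg by oral gavage in 300 µL 0.9% NaCl with 1% EtOH. Jugular blood (20 µL) taken at 10, 30, 60, 120, 180 and 240 min. Plasma loperamide measured by LC-MS/MS. AUC0–240 min, n=6.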

[8] = AUC in P-gp competent CF-1 mouse plasma at 0.47 mg/kg through systemic exposure; format: ADME, organism-based; parameters: dose 0.47 mg/kg; in short: as §2
[9] = AUC in P-gp deficient CF-1 mouse plasma at 0.23 mg/kg through systemic exposure; format: ADME, organism-based; parameters: dose 0.23 mg/kg; in short: as §2
[10] = AUC in P-gp deficient CF-1 mouse plasma at 0.47 mg/kg through systemic exposure; format: ADME, organism-based; parameters: dose 0.47 mg/kg; in short: as §2
[11] = AUC (0 to 240 mins) in P-gp deficient CF-1 mouse plasma at 0.23 mg/kg through oral gavage; format: ADME, organism-based; parameters: time < 4 hr, dose 0.23 mg/kg, route oral
In short: (§3)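 Male CF-1 (P-gp competent) or Mdr1a1-/- mice, overnight-fasted, on ketamine/xylazine anesthesia held at 37°C, portal vein-cannulated. Loperamide 0.23, 0.47 or 0.95 mg/kg by oral gavage in 300 µL 0.9% NaCl with 1% EtOH. Serial 20 µL portal blood samples over 240 min. Plasma loperamide quantified by LC-MS/MS. AUC0–240 min reported as mean ± SD, n=6.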

[12] = AUC (0 to 240 mins) in P-gp competent CF-1 mouse plasma at 0.94 mg/kg through oral gavage; format: ADME, organism-based; parameters: time < 4 hr, dose 0.94 mg/kg, route oral; in short: as §3
[13] = AUC (0 to 240 mins) in P-gp competent CF-1 mouse plasma at 0.47 mg/kg through oral gavage; format: ADME, organism-based; parameters: time < 4 hr, dose 0.47 mg/kg, route oral; in short: as §3
[14] = AUC (0 to 240 mins) in P-gp competent CF-1 mouse plasma at 0.23 mg/kg through oral gavage; format: ADME, organism-based; parameters: time < 4 hr, dose 0.23 mg/kg, route oral; in short: as §3
[15] = AUC (0 to 240 mins) in P-gp deficient CF-1 mouse plasma at 0.47 mg/kg through oral gavage; format: ADME, organism-based; parameters: time < 4 hr, dose 0.47 mg/kg, route oral; in short: as §3
[16] = Drug metabolism in P-gp competent CF-1 mouse intestine assessed as CYP3A-mediated metabolite formation […]; format: ADME, tissue-based; conditions: excised jejunum tissue
[17] = Drug metabolism in P-gp deficient CF-1 mouse intestine assessed as CYP3A-mediated metabolite formation […]; format: ADME, tissue-based; conditions: excised jejunum tissue
CYP3A [18] = test: Drug metabolism in P-gp competent CF-1 mouse intestine assessed as CYP3A-mediated […] by LC-MS/MS analysis; format: ADME, tissue-based
In short: (§4)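 Jejunum from fasted CF-1 or Mdr1a1-/- mice mounted in diffusion chambers in oxygenated KBR at 37°C; tissue used if TEER ≥250 Ω·cm². Apical loperamide 0.75–125 µM in KBR with 0.1% EtOH for 90 min. Monodemethyl- plus didemethyl-loperamide summed across tissue, AP and BL by LC-MS/MS. Fitted to Michaelis–Menten for Vmax and Km. n=3 mice × 4 tissues.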

CYP3A [19] = test: Drug metabolism in P-gp deficient CF-1 mouse intestine assessed as CYP3A-mediated […] by LC-MS/MS analysis; format: ADME, tissue-based; in short: as §4
[20] = Portal bioavailability in P-gp deficient CF-1 mouse at 0.94 mg/kg through oral gavage; format: ADME, organism-based; conditions: in vivo
In short: (§5)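 Portal vein-cannulated, anesthetized CF-1 or Mdr1a1-/- mice given oral loperamide 0.23, 0.47 or 0.94 mg/kg. Portal and systemic plasma converted to blood concentration using a blood:plasma ratio of 0.71. M_portal = Q_portal (1.45 mL/min) × AUC_portal(0–4 h). M_systemic is subtracted to give M_absorbed, and F_G = M_absorbed/dose. n=6.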

[21] = Portal bioavailability in P-gp competent CF-1 mouse at 0.47 mg/kg through oral gavage; format: ADME, organism-based; conditions: in vivo; in short: as §5
[22] = Portal bioavailability in P-gp deficient CF-1 mouse at 0.47 mg/kg through oral gavage; format: ADME, organism-based; conditions: in vivo; in short: as §5
[23] = Portal bioavailability in P-gp competent CF-1 mouse at 0.23 mg/kg through oral gavage; format: ADME, organism-based; conditions: in vivo; in short: as §5
[24] = Portal bioavailability in P-gp deficient CF-1 mouse at 0.23 mg/kg through oral gavage; format: ADME, organism-based; conditions: in vivo; in short: as §5
[25] = AUC (0 to 240 mins) in P-gp deficient CF-1 mouse plasma at 0.94 mg/kg through oral gavage; format: ADME, organism-based; parameters: time < 4 hr, dose 0.94 mg/kg, route oral; in short: as §3

Question: With C[C@]12CC[C@H]3[C@@H](CCC4=CC(=O)CC[C@@]43C)[C@@H]1CC[C@@H]2O [TESTOSTERONE] as the compound, how does the AUC(0-t) at 2 h [1] read?
Answer: 1 ng·h/mL

Question: What about the AUC(0-t) at 2 h [2] of the same compound?
Answer: 43.3 ng·h/mL

Question: And the Vmax [3]?
Answer: 0.5 pmol/min

Question: What about the Vmax [4] of the same compound?
Answer: 0.5 pmol/min

Question: For CN(C)C(=O)C(CCN1CCC(O)(c2ccc(Cl)cc2)CC1)(c1ccccc1)c1ccccc1 [LOPERAMIDE], which Fg [5] is on record?
Answer: 3.6%

Question: What about the Fg [6] of the same compound?
Answer: 28%

Question: And the AUC [7]?
Answer: 0.933 ng·h/mL

Question: And the AUC [8]?
Answer: 0.517 ng·h/mL

Question: And the AUC [9]?
Answer: 1.03 ng·h/mL

Question: And the AUC [10]?
Answer: 4.33 ng·h/mL

Question: And the AUC(0-t) at 4 h [11]?
Answer: 1.5 ng·h/mL

Question: And the AUC(0-t) at 4 h [12]?
Answer: 81.7 ng·h/mL

Question: And the AUC(0-t) at 4 h [13]?
Answer: 4.48 ng·h/mL

Question: And the AUC(0-t) at 4 h [14]?
Answer: 4.43 ng·h/mL

Question: What about the AUC(0-t) at 4 h [15] of the same compound?
Answer: 7 ng·h/mL

Question: What about the Vmax [16] of the same compound?
Answer: 31 pmol/min/cm²

Question: And the Vmax [17]?
Answer: 30 pmol/min/cm²

Question: What about the Km (CYP3A [18]) of the same compound?
Answer: 22 µM

Question: What about the Km (CYP3A [19]) of the same compound?
Answer: 4.5 µM

Question: And the Fg [20]?
Answer: 17%

Question: And the Fg [21]?
Answer: 1.7%

Question: And the Fg [22]?
Answer: 1.1%

Question: What about the Fg [23] of the same compound?
Answer: 2.6%

Question: What about the Fg [24] of the same compound?
Answer: 0.4%

Question: What about the AUC(0-t) at 4 h [25] of the same compound?
Answer: 95 ng·h/mL
